Assay results as given in ChEMBL document CHEMBL1149320, “New class of corticotropin-releasing factor (CRF) antagonists: small peptides having high binding affinity for CRF receptor” (J Med Chem, 2004).
Bridge positions count the residues as written; N and C are the ends. Square brackets hold non-standard residues; d marks the D form. Peptide text beside a SMILES is read from it. ξ: configuration not given here. Cha = N[C@@H](CC1CCCCC1)C(=O)O; ξR = N=C(N)NCCCC(N)C(=O)O; Nle = CCCC[C@H](N)C(=O)O

molecular target: T1, Corticotropin-releasing factor receptor 1 (Homo sapiens, UniProt P34998); test: Binding affinity at human CRF1 receptor (CRFR1) on HeLA cell membranes.; type: cell-based; conditions: not given
T1 sequence (P34998 whole entry): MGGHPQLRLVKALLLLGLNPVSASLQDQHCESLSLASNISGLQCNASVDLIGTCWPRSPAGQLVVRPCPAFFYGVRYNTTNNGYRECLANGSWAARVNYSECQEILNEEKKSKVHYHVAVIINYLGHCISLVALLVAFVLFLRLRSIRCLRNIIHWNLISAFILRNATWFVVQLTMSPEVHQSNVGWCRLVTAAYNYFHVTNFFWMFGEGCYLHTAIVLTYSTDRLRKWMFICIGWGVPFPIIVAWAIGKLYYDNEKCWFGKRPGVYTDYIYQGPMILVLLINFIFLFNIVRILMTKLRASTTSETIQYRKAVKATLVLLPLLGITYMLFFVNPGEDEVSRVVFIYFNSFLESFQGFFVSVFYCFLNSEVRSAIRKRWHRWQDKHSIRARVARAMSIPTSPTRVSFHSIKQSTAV
How it was run: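 Membranes from HeLa cells transfected with a plasmid encoding human CRFR1, precoupled to WGA scintillation proximity beads. Bead-bound radioactivity counted by scintillation. Ki reported; curves from three determinations, each in duplicate.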

| Ki [µM] | Structure (SMILES) |
| --- | --- |
| > 1 | CCCC[C@H](NC(=O)[C@H](CC(C)C)NC(=O)[C@H](CCCCN)NC(=O)[C@H](CCCN=C(N)N)NC(=O)[C@H](CC(=O)O)NC(=O)[C@@H]1CCCCNC(=O)CC[C@H](NC(C)=O)C(=O)N[C@@H](C)C(=O)N[C@@H](Cc2c[nH]cn2)C(=O)N1)C(=O)N[C@@H](CCC(=O)O)C(=O)N[C@H](C(=O)N[C@H](C(N)=O)[C@@H](C)CC)[C@@H](C)CC (Ac-EAHKDRKL[Nle]EII-NH2; lactam 1-4) |
| > 1 | CCCC[C@H](NC(=O)[C@H](CC(C)C)NC(=O)[C@H](CCCCN)NC(=O)[C@H](CCCN=C(N)N)NC(=O)[C@H](CC(C)C)NC(=O)[C@@H]1CCCCNC(=O)CC[C@H](NC(C)=O)C(=O)N[C@@H](C)C(=O)N[C@@H](Cc2c[nH]cn2)C(=O)N1)C(=O)N[C@@H](CCC(=O)O)C(=O)N[C@H](C(=O)N[C@H](C(N)=O)[C@@H](C)CC)[C@@H](C)CC (Ac-EAHKLRKL[Nle]EII-NH2; lactam 1-4) |
| > 1 | CCCC[C@H](NC(=O)[C@H](CC(C)C)NC(=O)[C@H](CCCCN)NC(=O)[C@H](CCCN=C(N)N)NC(=O)[C@H](CCC(N)=O)NC(=O)[C@@H]1CCCCNC(=O)CC[C@H](NC(C)=O)C(=O)N[C@@H](C)C(=O)N[C@@H](Cc2c[nH]cn2)C(=O)N1)C(=O)N[C@@H](CCC(=O)O)C(=O)N[C@H](C(=O)N[C@H](C(N)=O)[C@@H](C)CC)[C@@H](C)CC (Ac-EAHKQRKL[Nle]EII-NH2; lactam 1-4) |
| > 1 | CCCC[C@H](NC(=O)[C@H](CC(C)C)NC(=O)[C@H](CCCCN)NC(=O)[C@H](CCCN=C(N)N)NC(=O)[C@H](CC(N)=O)NC(=O)[C@@H]1CCCCNC(=O)CC[C@H](NC(C)=O)C(=O)N[C@@H](CC(=O)O)C(=O)N[C@@H](Cc2c[nH]cn2)C(=O)N1)C(=O)N[C@@H](CCC(=O)O)C(=O)N[C@H](C(=O)N[C@H](C(N)=O)[C@@H](C)CC)[C@@H](C)CC (Ac-EDHKNRKL[Nle]EII-NH2; lactam 1-4) |

same assay, conditions: hela

| Structure (SMILES) | Ki [µM] |
| --- | --- |
| CCCC[C@H](NC(=O)[C@H](CC(C)C)NC(=O)[C@H](CCCCN)NC(=O)[C@H](CCCN=C(N)N)NC(=O)[C@H](CC(N)=O)NC(=O)[C@@H]1CCCCNC(=O)CC[C@H](NC(C)=O)C(=O)N[C@H](C)C(=O)N[C@@H](Cc2ccccc2)C(=O)N1)C(=O)N[C@@H](CCC(=O)O)C(=O)N[C@H](C(=O)N[C@H](C(N)=O)[C@@H](C)CC)[C@@H](C)CC | > 1 |
| CC[C@H](C)[C@H](NC(=O)[C@@H](NC(=O)[C@H](CC(=O)O)NC(=O)[C@H](CC1CCCCC1)NC(=O)[C@H](CC(C)C)NC(=O)[C@H](CCCCN)NC(=O)[C@H](CCCNC(=N)N)NC(=O)[C@H](CC(C)C)NC(=O)[C@@H]1CCCCNC(=O)CC[C@H](NC(C)=O)C(=O)N[C@H](C)C(=O)N[C@@H](CCC(=O)O)C(=O)N1)[C@@H](C)CC)C(N)=O | 0.0031 |
| CCCC[C@H](NC(=O)[C@H](CC(C)C)NC(=O)[C@H](CCCCN)NC(=O)[C@H](CCCNC(=N)N)NC(=O)[C@H](CC(C)C)NC(=O)[C@@H]1CCCCNC(=O)CC[C@H](NC(C)=O)C(=O)N[C@@H](C)C(=O)N[C@@H](CC(C)C)C(=O)N1)C(=O)N[C@@H](CCC(=O)O)C(=O)N[C@H](C(=O)N[C@H](C(N)=O)[C@@H](C)CC)[C@@H](C)CC (Ac-EALKLRKL[Nle]EII-NH2; lactam 1-4) | 0.0489 |

The next lines start with the values.

| Ki [µM] | Structure (SMILES) |
| --- | --- |
| 0.0055 | CC[C@H](C)[C@H](NC(=O)[C@@H](NC(=O)[C@H](CC(=O)O)NC(=O)[C@H](CC1CCCCC1)NC(=O)[C@H](CC(C)C)NC(=O)[C@H](CCCCN)NC(=O)[C@H](CCCNC(=N)N)NC(=O)[C@H](CC(N)=O)NC(=O)[C@@H]1CCCCNC(=O)CC[C@H](NC(C)=O)C(=O)N[C@@H](C)C(=O)N[C@@H](CCC(=O)O)C(=O)N1)[C@@H](C)CC)C(N)=O (Ac-EAEKNRKL[Cha]DII-NH2; lactam 1-4) |
| 0.0448 | CCCC[C@H](NC(=O)[C@H](CC(C)C)NC(=O)[C@H](CCCCN)NC(=O)C(CCCN=C(N)N)NC(=O)[C@H](CC(N)=O)NC(=O)[C@@H]1CCCCNC(=O)CC[C@H](NC(C)=O)C(=O)N[C@@H](C)C(=O)N[C@@H](CCCCN)C(=O)N1)C(=O)N[C@@H](CCC(=O)O)C(=O)N[C@H](C(=O)N[C@H](C(N)=O)[C@@H](C)CC)[C@@H](C)CC (some centres undefined) (Ac-EAKKN[ξR]KL[Nle]EII-NH2; lactam 1-4) |
